From PubChem BioAssay
FLuc inh counter – firefly luciferase enzyme inhibitors, primary screen, artefact control for luciferase-based inhibitor screens, biochemical, luminescence, ATPLite; 10 min; Luciferin 4-monooxygenase (Photinus pyralis), P08659; 200,000 compounds, 1.5% hits; inhibition, % at 10 µM;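 active = inhibition above about 50% when tested at 10 µM, limit read from the data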
Target sequence (P08659 whole entry, looked up): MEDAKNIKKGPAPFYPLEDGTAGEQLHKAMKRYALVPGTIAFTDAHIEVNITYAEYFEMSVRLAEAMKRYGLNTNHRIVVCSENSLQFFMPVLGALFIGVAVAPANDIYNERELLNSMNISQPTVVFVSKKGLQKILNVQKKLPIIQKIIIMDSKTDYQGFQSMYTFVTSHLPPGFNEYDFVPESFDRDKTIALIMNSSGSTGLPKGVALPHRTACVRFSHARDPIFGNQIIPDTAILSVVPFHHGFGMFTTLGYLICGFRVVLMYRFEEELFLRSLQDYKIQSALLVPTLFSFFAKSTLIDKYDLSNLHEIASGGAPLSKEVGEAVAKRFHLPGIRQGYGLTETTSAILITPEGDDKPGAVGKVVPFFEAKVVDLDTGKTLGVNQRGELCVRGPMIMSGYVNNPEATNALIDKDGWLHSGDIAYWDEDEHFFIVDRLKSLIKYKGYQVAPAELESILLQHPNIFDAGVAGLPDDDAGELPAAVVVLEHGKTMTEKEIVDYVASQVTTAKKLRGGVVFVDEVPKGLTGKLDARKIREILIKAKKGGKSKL
FLuc stim CS – FLuc activators, initial screening, artefact control for FLuc-dependent activation tests, biochemical, ATPlite luminescence; Luciferin 4-monooxygenase (Photinus pyralis), P08659; 200,000 tested, under 10 active; activation factor at 10 µM; ATPlite luciferase biochemical, 10 min; 0 = ATP-free wells, 1 = DMSO control; AID 1027, 2008;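 active = luciferase activation factor, scaled between plate controls, of at least 2 with compound at 10 µM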
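test system = cell-free luciferase reagent | medium = PBS as buffer for the ATP substrate | dosing = test compounds dosed from 2 mM stocks in 100% DMSO | incubation = 10 min at ambient temperature | detection = luminescence measurement of luciferase light output | benchmarks = low control with PBS replacing ATP, high control enzyme plus ATP without compound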
C8 TRAIL sens – viability loss with TRAIL in NB7+C8 cells, primary screen, TRAIL sensitizer project, cell-based, ATPlite luminescence; inhibition (viability loss, TRAIL sensitization), % at 10 µM; 360,000 compounds, 1% hits; AID 624354, 2012;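 active = compounds causing at least 50% loss of cell viability in the single-dose screen, relative to plate controls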
PPC-1+TRAIL kill – compounds killing PPC-1 cancer cells with TRAIL present, primary screen, TRAIL potentiator project, ATPLite luminescence, uHTS. AID 1443, 2008. 220,000 compounds, 0.41% hits. cell killing (% activity), % at 4 µM or 5 µM. PPC-1 cells + TRAIL, ATPLite viability luminescence;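 active = cell killing above 50% in the first pass at 4 µM, then a duplicate retest at 5 µM averaging 50% or more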;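 also: plate controls were cells with TRAIL plus DMSO for no effect and medium-only wells lacking cells for full effect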
PPC-1 tox – cytotoxicity in PPC-1 cells, confirmation, cytotoxicity control for TRAIL apoptosis potentiator project, cell-based, ATP content luminescence | cytotoxicity, % at 5 µM | shares compounds with PPC-1+TRAIL kill | 1,200 compounds, 50% hits | PPC-1 viability, ATPlite luminescence, overnight;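 active = reconfirmed compounds whose average cytotoxicity reaches 50% or more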;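 also: 0% = DMSO-treated cells and 100% = wells holding medium but no cells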
* hit, by the source's call; x = no result shown. Only some compounds are listed: those with a hit (about 1.5% of all), similar ones and a draw of the others.

SMILES	FLuc inh counter	FLuc stim CS	C8 TRAIL sens	PPC-1+TRAIL kill	PPC-1 tox
Cc1ccc(-c2cc(-c3ccc(C)cc3)[n+](-c3ccc(C(=O)[O-])cc3)c(-c3ccc(C)cc3)c2)cc1	x	x	6.1	x	x
ClCCN(CCCl)c1ccc(-n2cnc3c(Cl)ncnc32)cc1	x	x	86.1*	x	x
Clc1ccccc1CN1CCN(c2ccccc2Cl)CC1	-8.1	1.1	9.9	10.3	x
O=C1NC2C(=CC(O)C(O)C2O)c2cc3c(c(O)c21)OCO3 (stereo not drawn)	x	x	77.2*	x	x
CN1CCN(C(=O)COc2ccc(-c3nc4ccccc4s3)cc2)CC1	96.4*	0	91.7*	91.8*	91.2*
CC(C)(C)n1cc(C(=O)c2ccccc2OCCCF)cn1	x	x	-0.8	x	x
Cn1ncnc2c(=O)n(C)c(=O)nc1-2	-5.5	1.1	96.0*	89.3*	90.3*
CCC1(CCC(C)C)C(=O)NC(=O)N(c2ccccc2)C1=O (stereo not drawn)	x	x	-11.6	x	x
CC(=O)Nc1ccccc1C(=O)OCC(=O)c1ccc2c(c1)OCCO2	82.3*	0.2	-13.3	1.1	x
COc1ccccc1-n1c(/C=C/c2ccc(O)cc2)nc2ccccc2c1=O	x	x	3.1	x	x
c1ccc(-c2cc(-c3ccccc3)[n+](-c3ccccc3)c(-c3ccccc3)c2)cc1	x	x	75.2*	28.2	31.8
COc1ccc(-n2nnnc2C(c2ccccc2)N2CCC(n3c(=O)[nH]c4ccccc43)CC2)cc1 (stereo not drawn)	x	x	-4.8	x	x
C[C@H]1O[C@@H](O[C@H]2[C@@H](O)C[C@H](O[C@H]3[C@@H](O)C[C@H](O[C@H]4CC[C@@]5(C)[C@H](CC[C@@H]6[C@@H]5CC[C@]5(C)[C@@H](C7=CC(=O)OC7)CC[C@]65O)C4)O[C@@H]3C)O[C@@H]2C)C[C@H](O)[C@@H]1O	-4.8	1	x	73.8*	73.1*
COC(=O)C[C@]1(C(=O)OC)CN(C#N)N(c2ccc(Cl)cc2)C12c1ccccc1-c1ccccc12	-5.4	1.1	91.3*	47.9	x
CC(=O)OCC12CC(OC(=O)CC(C)C)C(C)=CC1OC1C(O)C(OC(C)=O)C2(C)C12CO2 (stereo not drawn)	x	x	56.5*	x	x
COc1cccc(N=Nc2c(O)[nH]c(=S)[nH]c2=O)c1	x	x	20.3	14.8	x
N[C@@H](Cc1ccc(N(CCCl)CCCl)cc1)C(=O)O	x	x	4.6	x	x
CCOC(=O)[C@]12Cc3c(cc(OC)c(OC)c3OC)[C@H]1N(C(C)C)C(=O)c1cc(OC)ccc12	x	x	46.3	x	x
CN1C2CCC1/C(=C/c1ccccn1)C(=O)/C2=C\c1ccccn1	-9.2	1.1	85.9*	40.9	x
C=CCn1c(O)c(C(CC)=NCCc2c[nH]c3ccccc23)c(=O)[nH]c1=O	x	x	6.8	-3.7	x
O=c1[nH]c(=S)[nH]c(O)c1N=Nc1ccc2c(c1)OCCO2	x	x	55.8*	73.5*	72.9*
Cc1cc(/C=C2\C(=O)NC(=O)N(c3ccccc3)C2=O)c(C)n1-c1ccc(C(=O)O)c(Cl)c1	x	x	-13.8	x	x
CCOC(=O)C1(CCc2ccccc2)CCN(Cc2ccc(NC(C)=O)cc2)CC1	x	x	-5.7	x	x
Cc1ccccc1-n1c(/C=C/c2ccccn2)nc2ccccc2c1=O	x	x	-13.4	22.1	x
CCOC(=O)[C@]12Cc3cc(OC)c(OC)cc3[C@H]1N(Cc1ccccc1)C(=O)c1ccccc12	x	x	2.2	x	x
SMILES	FLuc inh counter	FLuc stim CS	C8 TRAIL sens	PPC-1+TRAIL kill	PPC-1 tox
COC(=O)C1=C(c2cccc(OCc3ccccc3)c2)C[C@@H]2CC[C@H]1N2C(=O)NCc1ccc(C(F)(F)F)cc1	x	x	20.5	x	x
CCOC(=O)[C@]12Cc3cc(Cl)ccc3[C@H]1N(CC(=O)OC)C(=O)c1ccccc12	x	x	58.1*	x	x
COc1ccc(-n2nc(C(=O)NCC(=O)N3CCC4(CC3)OCCO4)c3ccccc3c2=O)c(OC)c1	x	x	55.1*	x	x
COc1ccc(CN2Cc3cnnn3-c3ccccc3C2C#N)cc1 (stereo not drawn)	x	x	47.9	x	x
CN(C)c1ccc(-[n+]2c(-c3ccccc3)cc(-c3ccccc3)cc2-c2ccccc2)cc1	-6.3	1.1	42.3	43.5	40.9
C[N+]1(C)CCN(c2ccccc2)CC1	-6.1	1.1	-2.0	1.7	x
CCOC(=O)c1c(C)n(Cc2ccccc2)c2ccc(OCC(O)CN3C(=O)CNC3=O)cc12 (stereo not drawn)	-16.4	1.2	14.4	15.3	12.5
NS(=O)(=O)c1ccc(N=Nc2c(O)[nH]c(=S)[nH]c2=O)cc1	x	x	-2.5	13.2	x
C[C@@H]1O[C@@H](O[C@H]2C[C@@H](O)[C@]3(CO)[C@H]4[C@H](O)C[C@]5(C)[C@@H](C6=CC(=O)OC6)CC[C@]5(O)[C@@H]4CC[C@]3(O)C2)[C@H](O)[C@H](O)[C@H]1O	2.0	1	44.1	73.8*	75.5*
C[C@H]1C[C@@H](C)C(=O)[C@@H]([C@H](O)CC2CC(=O)NC(=O)C2)C1	-4.7	1	27.2	33.2	41.7
C/C=C(\C)C(=O)OC1C(C)=C2C(C1OC(=O)CCCCC)C(C)(OC(C)=O)CC(OC(=O)CCC)C1(O)C2OC(=O)C1(C)O (stereo not drawn)	x	x	x	56.6*	54.4*
